# PfGluPho inh – PfG6PD enzyme inhibitors, primary screen, biochemical, fluorescence intensity, uHTS; glucose-6-phosphate dehydrogenase-6-phosphogluconolactonase (Plasmodium falciparum 3D7); PfGluPho enzyme, NADPH resazurin-diaphorase fluorescence; inhibition, % at 20 µM; 0.78% of 350,000 active;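 active = inhibition reaching at least a set limit at 20 µM in the primary screen, cut at about 59% in these data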
# HKDC1 inh – HKDC1 hexokinase inhibitors, primary screen, biochemical, fluorescence, uHTS; recombinant HKDC1, G6PDH/diaphorase resazurin coupled fluorescence; Q2TB90; 0.16% of 340,000 active; inhibition, % at 20 µM;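 active = inhibition above about 35% when tested at 20 µM, limit read from the data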
#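 Assay system: recombinant HKDC1 hexokinase; detection: coupled resazurin fluorescence, excitation 525 nm, emission 613 nm; benchmarks: DMSO-plus-enzyme-mix negative control, buffer-substituted positive control; compound dosing: single 20 µM dose; schedule: 90 min at room temperature in dark; also added: glucose plus 1 mM ATP as hexokinase substrates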
# H9c2 protect – cardioprotection against H2O2-induced cell death, primary screen, uHTS, H9c2 cells, ATPLite luminescence; 0.63% of 360,000 active; protection from H2O2 cell death, % at 20 µM; AID 588492, 2011; H9c2 cardiomyocytes, H2O2 injury protection, 2 h;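 active = compounds giving at least 50% protection of heart cells from peroxide-induced death in the single-dose screen, raw or plate-pattern-corrected value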
# UCH37 inh – inhibitors of human UCH37 deubiquitinase, primary screen, biochemical, Ub-AMC cleavage, fluorescence. Ubiquitin carboxyl-terminal hydrolase isozyme L5 (Homo sapiens), Q9Y5K5. purified proteasome/UCH37. inhibition, % (no concentration beside the values). 0.33% of 330,000 active. AID 588478, 2011;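 active = mean inhibition over replicate wells above about 20%, limit read from the data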
# Target sequence (Q9Y5K5 whole entry, looked up): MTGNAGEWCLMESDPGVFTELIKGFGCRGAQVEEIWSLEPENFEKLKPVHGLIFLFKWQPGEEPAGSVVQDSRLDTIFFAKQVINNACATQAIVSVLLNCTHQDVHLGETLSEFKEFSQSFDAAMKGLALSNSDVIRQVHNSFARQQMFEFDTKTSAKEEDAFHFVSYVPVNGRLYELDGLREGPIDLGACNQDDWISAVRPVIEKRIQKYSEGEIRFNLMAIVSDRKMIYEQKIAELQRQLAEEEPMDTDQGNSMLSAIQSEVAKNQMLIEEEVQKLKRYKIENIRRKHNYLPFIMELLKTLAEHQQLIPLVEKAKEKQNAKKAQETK
#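 Test system – human UCH37 enzyme supplied as purified proteasome complex · Incubation – 30 min preincubation with enzyme, 25 min cleavage at room temperature · Detection – AMC fluorescence from Ub-AMC cleavage, excitation 355 nm, emission 460 nm · Benchmarks – no-proteasome wells (full inhibition) and compound-free wells (no inhibition)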
# Beta2AR agonist – beta2AR agonists driving receptor internalization, primary screen, cell-based, FAP fluorogen, flow cytometry | response, % (test concentration not listed) | 0.43% of 340,000 active | AID 504454, 2011 | Am2.2-beta2AR cells;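 active = response above a set limit, near 3 SD of response in nonfluorescent compounds, cut at about 42% in these data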
# aDG glyco up – activators of alpha-DG glycosylation, primary screen, uHTS, Pro5-aDG cells, AlphaScreen | alpha-DG glycosylation AlphaScreen (IIH6); 0% Pro5, 100% B10-LARGE cell signal | activation, % at 10 µM | 0.22% of 360,000 active | AID 624168, 2012;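 active = activation of at least 8% versus controls, or a plate z-score of at least 8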;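 also: Pro5 are CHO cells carrying HIG-tagged alpha-DG that lacks glycosylation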
# UCH37 reconfirm – retest of human UCH37 deubiquitinase inhibitors, confirmation, biochemical, Ub-AMC cleavage rate, fluorescence. inhibition, % at 20 µM. Proteasome-bound UCH37. 27% of 480 active. shares compounds with UCH37 inh;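 active = average inhibition over replicates above about 50%, so the earlier screening hit is confirmed, limit read from the data; inactive = the rest, counted as false positives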;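 also: based on cleavage rate fitted by regression over a 30 min kinetic read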
# Hits are given with their value; - = inactive; . = no result shown. An excerpt weighted towards active compounds, which were near 2.1% of everything screened.
SMILES,PfGluPho inh,HKDC1 inh,H9c2 protect,UCH37 inh,Beta2AR agonist,aDG glyco up,UCH37 reconfirm
O=C(COC(=O)c1ccc([N+](=O)[O-])s1)NC(=O)NCc1ccccc1,-,-,-,67,-,-,-
O=C1CN(C(=O)COC(=O)c2ccc([N+](=O)[O-])s2)c2ccccc2N1,-,-,-,76,-,-,-
CC(=O)Nc1ccc2nc(-c3ccc(Br)o3)[nH]c2c1,-,-,-,-,-,-,.
CCCCCCCCCCCCCCCCn1cc[n+](CC(C)=O)c1,-,-,-,85,-,-,96
Cn1cnc([N+](=O)[O-])c1S(=O)(=O)c1ccc(Cl)cc1,-,-,-,49,-,-,-
COc1ccc(C2/C(=C(\O)c3ccc(OC)c(Cl)c3)C(=O)C(=O)N2CCN(C)C)cc1 (stereo not drawn),-,-,-,34,-,-,-
O=C(O)c1cccc(NC2=C(n3nnc4ccccc43)C(=O)c3ccccc3C2=O)c1,-,-,-,52,-,-,55
NS(=O)(=O)c1ccc(NC(=O)COC(=O)c2ccc([N+](=O)[O-])s2)cc1,-,-,-,69,-,-,-
Nc1cc(=O)[nH]c(SCC(=O)Nc2ccccc2Sc2ccc(Cl)cc2)n1,-,-,-,-,-,-,.
O=C(O)c1ccc(NC2=C(N3CCOCC3)C(=O)c3ccccc3C2=O)cc1,-,-,-,34,-,-,-
O=S(=O)(O)c1cccc2c(N=Nc3ccc(O)c4ncccc34)cccc12,-,-,-,36,-,-,-
CCC(C)(C)c1ccc(OCCCC[n+]2ccc(C)cc2)c(C(C)(C)CC)c1,-,-,.,27,.,.,-
Cc1nc2ccccn2c1C(=O)NN=Cc1ccc([N+](=O)[O-])o1,.,.,.,-,.,.,.
Cc1cc(C=NNC(=O)C(=O)NCc2ccccn2)c(C)n1-c1ccccc1,.,.,.,-,.,.,.
c1ccc(C[C@H]2CNCCN2CCCCC2CCCCC2)cc1,-,-,-,36,-,-,-
COc1ccc(OC)c(C2CC(=O)N3CN(c4cccc(Cl)c4)CSC3=C2C#N)c1 (stereo not drawn),-,-,-,-,-,-,.
CN(C)C=NNC(=O)c1ccccc1Cl,.,.,.,-,.,.,.
CCCCCCn1ccc(=N)cc1,-,-,-,-,-,-,.
CCn1c(SCC(=O)N/N=C/C=C\c2ccco2)nc2ccccc21,-,-,-,.,-,-,.
C/C(=N\Nc1ccc(Cl)cc1)c1ccncc1,-,-,-,.,-,-,.
O=C(NCc1ccccc1)c1ccc(N2CCC3(CC2)CC(c2ccccc2)=NO3)c([N+](=O)[O-])c1,-,-,-,47,-,-,-
O=C(NC1CCCCCC1)c1c2c(nc3ccccc13)CCN(Cc1ccccc1)C2,-,-,-,-,-,-,.
CCOC(=O)c1c(C)oc2c1C(=O)c1ccccc1C2=O,-,-,-,28,-,9.7,-
CC(=NNC(=O)c1ccoc1C)c1ccc(NC(=O)C2CCCC2)cc1,.,.,.,-,.,.,.
Cc1ccc(NC2=CC(=O)C(=O)c3ccccc32)cc1,-,-,-,46,-,-,55
SMILES,PfGluPho inh,HKDC1 inh,H9c2 protect,UCH37 inh,Beta2AR agonist,aDG glyco up,UCH37 reconfirm
Cc1ccc(NC2=C(N3CCOCC3)C(=O)c3ccccc3C2=O)cc1,-,-,-,28,-,-,-
CCCOc1ccc(C2=CC(=O)C[C@H](c3ccc(OC)cc3)C2)cc1,-,-,-,36,-,-,-
CC(=NNC(=O)c1cc(-c2ccncc2)nc2ccccc12)c1ccc(OC(F)F)cc1,.,.,.,-,.,.,.
O=C(NN=Cc1cccnc1)C1CCCN(S(=O)(=O)c2ccccc2)C1 (stereo not drawn),.,.,.,-,.,.,.
Nc1nonc1-n1nnc(C(=O)NN=Cc2ccccc2Cl)c1-c1ccc2c(c1)OCO2,.,.,.,-,.,.,.
CC(NC(=O)COC(=O)c1ccc([N+](=O)[O-])s1)c1ccccc1 (stereo not drawn),-,-,-,33,-,-,-
COc1ccccc1NC(=O)COC(=O)c1ccc([N+](=O)[O-])s1,-,-,-,72,-,-,-
CCCCCCCC(=O)NN=Cc1ccco1,.,.,.,-,.,.,.

# Compound activity: PubChem BioAssay, several laboratories
